Measured values reported in ChEMBL document CHEMBL4321861, “An Underlying Mechanism of Dual Wnt Inhibition and AMPK Activation: Mitochondrial Uncouplers Masquerading as Wnt Inhibitors” (J Med Chem, 2019).
The source made the active and inactive calls. The calls are words filed in the database; no cut-off is given here.

How the values were obtained:
DLD-1 [1] = test: Inhibition of mitochondrial oxidative phosphorylation in human DLD1 cells assessed as reduction in oxygen consumption rate by seahorse XFe96 analyser based assay; conditions: Mitochondria
How it was run: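 DLD-1 cells, ~3×10^4 per well, seeded a day ahead; medium switched to Seahorse XF modified medium with 25 mM glucose and 1 mM pyruvate. Mitochondrial stress test: 1 μM oligomycin A, test compound in DMSO in place of FCCP, then 1.0 μM rotenone plus 1.0 μM antimycin A. OCR recorded; ATP production rate by real-time ATP rate assay.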

HEK293 [2] = test: Inhibition of LiCl-activated Wnt signaling in HEK293 cells at 3 uM by TOPFlash reporter gene assay; assay type: cell-based; conditions: Homo sapiens
How it was run: (§1)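 Stable HEK293T Super 8xTOPFlash reporter line (pGL4.83 backbone, puromycin-selected), stimulated with 25 mM LiCl to stabilize β-catenin. Treated with compound in DMSO or DMSO. Luciferase read in 96- or 24-well format. AMPK inhibitor compound C used at 5 μM where applied. At least three independent repeats.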

DLD-1 [3] = test: Uncoupling of mitochondrial oxidative phosphorylation in human DLD1 cells assessed as increase in oxygen consumption rate at 3 uM in presence of oligomycin A by seahorse XFe96 analyser based assay; conditions: Mitochondria
How it was run: (§2)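 DLD-1 cells, about 3×10^4 per XF96 well, in XF medium with 25 mM glucose and 1 mM pyruvate. Mito stress sequence: oligomycin A 1 μM, then test compound 3 μM in DMSO in place of FCCP (FCCP 1 μM as control), then rotenone/antimycin A 1 μM each. Oxygen consumption rate recorded.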

[4] = target: T1, AMP-activated protein kinase, AMPK (Homo sapiens) (UniProt P54646+O43741+P54619+Q9UGJ0+Q9Y478+Q13131+Q9UGI9); test: Activation of AMPK (unknown origin) assessed as increase in AMPK phosphorylation at T172 residue at 3 uM by Western blot analysis; assay type: protein-complex assay
How it was run: (§3)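 Cells lysed in 50 mM HEPES, 100 mM NaCl, 2 mM EDTA, 1% glycerol, 50 mM NaF, 1 mM Na3VO4, 1% Triton X-100 with protease inhibitors. Western blot probed for total and phospho-AMPK and total and phospho-ACC, with actin loading control. Compounds given in DMSO. At least three independent repeats.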

[5] = target: T1, AMP-activated protein kinase, AMPK (Homo sapiens); test: Activation of AMPK (unknown origin) assessed as […] phosphorylation at S79 residue at 3 uM by Western blot analysis; assay type: protein-complex assay; how it was run: as §3
Liver [6] = test: Uncoupling of mitochondrial oxidative phosphorylation in mouse liver mitochondria assessed as increase in oxygen consumption rate at 1 to 5 uM in presence of oligomycin A by seahorse XFe96 analyser based assay
How it was run: (§4)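 Mouse liver mitochondria isolated by differential centrifugation in mannitol/sucrose/HEPES/EGTA buffer, pH 7.2. Loaded at 6 μg/well in KCl/HEPES/MgCl2/KH2PO4 respiration buffer, pH 7.2, at 37 °C. OCR measured on XFe96.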

HEK293 [7] = test: Inhibition of LiCl-activated Wnt signaling in HEK293 cells by TOPFlash reporter gene assay; assay type: cell-based; conditions: Homo sapiens; how it was run: as §1
[8] = target: T1, AMP-activated protein kinase, AMPK (Homo sapiens); test: Activation of AMPK in human LS174T cells assessed as increase in AMPK phosphorylation at T172 residue by Western blot analysis; assay type: cell-based; how it was run: as §3
[9] = target: T1, AMP-activated protein kinase, AMPK (Homo sapiens); test: Activation of AMPK in human LS174T cells assessed as […] phosphorylation at S79 residue by Western blot analysis; assay type: cell-based; how it was run: as §3
HEK293 [10] = test: Inhibition of LiCl-activated Wnt signaling in HEK293 cells at 10 uM by TOPFlash reporter gene assay; assay type: cell-based; conditions: Homo sapiens; how it was run: as §1
HEK293 [11] = test: Inhibition of LiCl-activated Wnt signaling in HEK293 cells at 0.3 to 3 uM by TOPFlash reporter gene assay; assay type: cell-based; conditions: Homo sapiens; how it was run: as §1
HEK293 [12] = test: Effect on FOP reporter expression in LiCl-induced HEK293T cells incubated for 24 hrs by luciferase reporter gene assay; assay type: functional, cell-based; conditions: Homo sapiens
How it was run: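 HEK293T cells transiently transfected with Super 8x TOPFlash or 8x FOPFlash plus control Renilla reporter. Wnt signaling activated with LiCl or Wnt3A. Cells treated with DMSO or compound in DMSO. Luciferase activity read.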

LS174T [13] = test: Cytotoxicity against human LS174T cells assessed as reduction in cell viability by Vi-Cell XR cell viability analyzer-based assay; assay type: functional
How it was run: (§5)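 Colon cancer cells plated at 3.5×10^4 per well in 12-well plates. LS174T were in EMEM + 10% FBS; DLD-1 were in DMEM + 10% FBS. After 24 h, compound in DMSO added (DMSO control). Cell number and viability counted on a Vi-Cell XR analyzer. Triplicate wells.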

DLD-1 [14] = test: Cytotoxicity against human DLD1 cells assessed as reduction in cell viability by Vi-Cell XR cell viability analyzer-based assay; assay type: functional; how it was run: as §5
Homo sapiens [15] = species: Homo sapiens; test: Inhibition of Wnt in human DLD1 cells assessed as reduction in Axin2 expression at 1 to 3 uM by Western blot analysis; assay type: cell-based
How it was run: (§6)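 Colorectal cancer cells (DLD-1, LS174T, SW620) treated with a compound dose series in DMSO. Lysates immunoblotted for Axin2, c-Myc and cyclin D1. At least three independent repeats.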

Homo sapiens [16] = species: Homo sapiens; test: Inhibition of Wnt in human SW620 cells assessed as reduction in Axin2 expression at 1 uM by Western blot analysis; assay type: cell-based; how it was run: as §6
LS174T [17] = test: Inhibition of Wnt in human LS174T cells assessed as reduction in Axin2 expression at 1 uM by Western blot analysis; assay type: cell-based; how it was run: as §6
Homo sapiens [18] = species: Homo sapiens; test: Inhibition of Wnt in human DLD1 cells assessed as reduction in c-Myc expression at 1 to 3 uM by Western blot analysis; assay type: cell-based; how it was run: as §6
Homo sapiens [19] = species: Homo sapiens; test: Inhibition of Wnt in human SW620 cells assessed as reduction in c-Myc expression at 1 uM by Western blot analysis; assay type: cell-based; how it was run: as §6
LS174T [20] = test: Inhibition of Wnt in human LS174T cells assessed as reduction in c-Myc expression at 1 uM by Western blot analysis; assay type: cell-based; how it was run: as §6
Homo sapiens [21] = species: Homo sapiens; test: Inhibition of Wnt in human DLD1 cells assessed as reduction in cyclin-D1 expression at 1 to 3 uM by Western blot analysis; assay type: cell-based; how it was run: as §6
Homo sapiens [22] = species: Homo sapiens; test: Inhibition of Wnt in human SW620 cells assessed as reduction in cyclin-D1 expression at 1 uM by Western blot analysis; assay type: cell-based; how it was run: as §6
LS174T [23] = test: Inhibition of Wnt in human LS174T cells assessed as reduction in cyclin-D1 expression at 1 uM by Western blot analysis; assay type: cell-based; how it was run: as §6
[24] = target: T1, AMP-activated protein kinase, AMPK (Homo sapiens); test: Activation of AMPK in human LS174T cells assessed as increase in AMPK phosphorylation at T172 residue at 3 uM by Western blot analysis; assay type: cell-based; how it was run: as §3
[25] = target: T1, AMP-activated protein kinase, AMPK (Homo sapiens); test: Activation of AMPK in human LS174T cells assessed as […] phosphorylation at S79 residue at 3 uM by Western blot analysis; assay type: cell-based; how it was run: as §3
HEK293 [26] = test: Inhibition of LiCl-activated Wnt signaling in HEK293 cells at 3 uM in presence of AMPK inhibitor compound C by TOPFlash reporter gene assay; assay type: cell-based; conditions: Homo sapiens; how it was run: as §1
DLD-1 [27] = test: Induction of mitochondrial membrane potential disruption in human DLD1 cells measured after 2 hrs by TMRM staining based fluorescence microscopic analysis; conditions: Mitochondria
How it was run: (§7)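 Cells grown one day in 24-well plates: DLD-1 in DMEM + 10% serum, LS174T in RPMI1640 + 5% serum. Treated 2 h with compound in DMSO or DMSO, then stained with 100 nM TMRM for 15 min. Rinsed once with PBS and imaged by fluorescence microscopy at 568 nm.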

LS174T [28] = test: Induction of mitochondrial membrane potential disruption in human LS174T cells measured after 2 hrs by TMRM staining based fluorescence microscopic analysis; conditions: Mitochondria; how it was run: as §7
Liver [29] = test: Uncoupling of mitochondrial oxidative phosphorylation in mouse liver mitochondria assessed as increase in oxygen consumption rate in presence of oligomycin A by seahorse XFe96 analyser based assay; how it was run: as §4
[30] = target: T1, AMP-activated protein kinase, AMPK (Homo sapiens); test: Activation of AMPK in human LS174T cells assessed as increase in AMPK phosphorylation at T172 residue at 3 uM measured within 15 mins by Western blot analysis; assay type: cell-based; how it was run: as §3
[31] = target: T1, AMP-activated protein kinase, AMPK (Homo sapiens); test: Activation of AMPK in human LS174T cells assessed as […] phosphorylation at S79 residue at 3 uM measured within 15 mins by Western blot analysis; assay type: cell-based; how it was run: as §3
DLD-1 [32] = test: Induction of mitochondrial dysfunction in human DLD1 cells assessed as reduction in mitochondrial ATP production at 3 uM by Seahorse XF real-time assay; conditions: Mitochondria
How it was run: (§8)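 About 3×10^4 cells seeded per well in XF96 plates. Next day medium switched to Seahorse XF medium with 25 mM glucose and 1 mM pyruvate. Compound given at 3 μM in DMSO; FCCP 1 μM as reference. Mitochondrial and glycolytic ATP production rates measured by XF Real-Time ATP Rate Assay.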

DLD-1 [33] = test: Induction of mitochondrial dysfunction in human DLD1 cells assessed as increase in glycolytic ATP production at 3 uM by Seahorse XF real-time assay; conditions: Mitochondria; how it was run: as §8
LS174T [34] = test: Induction of mitochondrial dysfunction in human LS174T cells assessed as reduction in mitochondrial ATP production at 3 uM by Seahorse XF real-time assay; conditions: Mitochondria; how it was run: as §8
LS174T [35] = test: Induction of mitochondrial dysfunction in human LS174T cells assessed as increase in glycolytic ATP production at 3 uM by Seahorse XF real-time assay; conditions: Mitochondria; how it was run: as §8
DLD-1 [36] = test: Uncoupling of mitochondrial oxidative phosphorylation in human DLD1 cells at 3 uM in presence of oligomycin A by seahorse XFe96 analyser based assay; conditions: Mitochondria; how it was run: as §2
LS174T [37] = test: Inhibition of LiCl-induced Wnt signaling in human LS174T cells assessed as reduction in beta-catenin accumulation; assay type: cell-based

C=C(C)[C@H]1Cc2c(ccc3c2O[C@@H]2COc4cc(OC)c(OC)cc4[C@@H]2C3=O)O1
inhibition (DLD-1 [1]): Active

CCCCCCC1C(=O)O[C@H](C)[C@H](NC(=O)c2cccc(NC=O)c2O)C(=O)O[C@@H](C)[C@@H]1OC(=O)CC(C)C (stereo not given in full)
inhibition (DLD-1 [1]): Active

CN(c1ccc([N+](=O)[O-])c2ccccc12)S(=O)(=O)c1cc(Cl)ccc1Cl
inhibition (HEK293 [2]): inactive
Activity (DLD-1 [3]): inactive
Activity [4]: inactive
Activity [5]: inactive
Activity (Liver [6]): inactive

Cc1cc([N+](=O)[O-])ccc1N(C)S(=O)(=O)c1cc(Cl)ccc1Cl
inhibition (HEK293 [2]): inactive
Activity [4]: inactive
Activity [5]: inactive
Activity (Liver [6]): inactive

O=C1[C@H](Cc2ccc(O)cc2)N2C(=O)CCN(C(=O)NCc3ccccc3)[C@H]2CN1Cc1cccc2ccccc12
inhibition (HEK293 [7]): Active
Activity [8]: inactive
Activity [9]: inactive

N#Cc1c(O)c2c(-c3ccc(-c4ccccc4O)cc3)csc2[nH]c1=O
inhibition (HEK293 [10]): inactive

O=C(Nc1ccc(C(F)(F)F)cc1)Nc1cc(F)c(F)c(F)c1
inhibition (HEK293 [11]): Active
Activity (HEK293 [12]): inactive
IC50 (LS174T [13]): 550 nM
IC50 (DLD-1 [14]): 540 nM
inhibition (Homo sapiens [15]): Active
inhibition (Homo sapiens [16]): Active
inhibition (LS174T [17]): Active
inhibition (Homo sapiens [18]): Active
inhibition (Homo sapiens [19]): Active
inhibition (LS174T [20]): Active
inhibition (Homo sapiens [21]): Active
inhibition (Homo sapiens [22]): Active
inhibition (LS174T [23]): Active
Activity [24]: Active
Activity [25]: Active
inhibition (HEK293 [26]): Active
Activity (DLD-1 [27]): Active
Activity (LS174T [28]): Active

O=[N+]([O-])c1ccc(NS(=O)(=O)c2cc(Cl)ccc2Cl)c2ccccc12
inhibition (HEK293 [2]): Active
Activity [4]: Active
Activity [5]: Active
Activity (Liver [29]): Dose-dependent effect

CC[C@@H]1/C=C/C=C/C[C@H](C)[C@@H](O)[C@](C)(O)C(=O)[C@H](C)[C@@H](O)[C@H](C)C(=O)[C@H](C)[C@@H](O)[C@H](C)/C=C/C(=O)O[C@H]2[C@@H](C)[C@@H](CC1)O[C@@]1(CC[C@@H](C)[C@@H](C[C@@H](C)O)O1)[C@@H]2C
inhibition (DLD-1 [1]): Active

Cc1cc([N+](=O)[O-])ccc1NS(=O)(=O)c1cc(Cl)ccc1Cl
Activity [30]: Active
Activity [31]: Active
Activity (DLD-1 [32]): Active
Activity (DLD-1 [33]): Active
Activity (LS174T [34]): Active
Activity (LS174T [35]): Active
Activity (DLD-1 [27]): Active
Activity (LS174T [28]): Active
Activity (DLD-1 [36]): Active
Activity (DLD-1 [3]): Active
Activity (Liver [29]): Dose-dependent effect
inhibition (LS174T [37]): Active
